Laboratory results as given in paper PMC4575845 (Journal of biomolecular screening, 2015).
In brackets after ≈: the same amount, converted by molar mass. Entries after “also recorded” stand apart in the source; their conditions may differ.

Assays:
P. aeruginosa GluRS [1] = biological target: T1, P. aeruginosa GluRS (Pseudomonas aeruginosa, UniProt Q9XCL6); test: SPA-based tRNA aminoacylation assay; type: biochemical
T1 sequence (Q9XCL6 1-494): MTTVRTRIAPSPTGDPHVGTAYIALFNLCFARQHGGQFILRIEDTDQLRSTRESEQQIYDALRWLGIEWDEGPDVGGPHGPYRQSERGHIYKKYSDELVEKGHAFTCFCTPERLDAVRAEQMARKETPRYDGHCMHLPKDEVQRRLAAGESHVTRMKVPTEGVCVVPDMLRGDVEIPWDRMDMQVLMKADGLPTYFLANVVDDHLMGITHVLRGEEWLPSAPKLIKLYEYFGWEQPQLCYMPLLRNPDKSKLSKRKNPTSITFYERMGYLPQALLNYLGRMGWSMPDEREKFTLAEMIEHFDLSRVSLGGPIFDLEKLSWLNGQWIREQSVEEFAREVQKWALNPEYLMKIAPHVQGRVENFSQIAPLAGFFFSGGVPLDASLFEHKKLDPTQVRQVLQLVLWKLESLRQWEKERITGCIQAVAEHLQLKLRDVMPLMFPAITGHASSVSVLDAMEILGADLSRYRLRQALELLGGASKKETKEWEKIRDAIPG
In short: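 P. aeruginosa GluRS was expressed in E. coli Rosetta 2(DE3) from pET101 and Ni-NTA purified. Final mix: 50 mM Tris-HCl pH 7.5, 8 mM MgCl2, 1.25 mM ATP, 1 mM spermine, 1 mM DTT, 100 µM [3H]Glu, 0.1 µM enzyme. Compound (200–0.4 µM) preincubated 15 min ambient; E. coli tRNA (0.75 µM tRNAGlu) added; 1 h 37 °C; EDTA stop. Poly-L-lysine yttrium silicate SPA beads (citrate pH 2.0), 1 h RT, scintillation count.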

[2] = test system: Streptococcus pneumonia (ATCC 49619); test: Broth microdilution MIC; type: cell-based; settings: Streptococcus pneumoniae, ATCC49619
[3] = test system: Staphylococcus aureus (ATCC 29213); test: Broth microdilution MIC; type: cell-based; settings: ATCC29213
S. pneumoniae = test: Time-kill study; type: cell-based, Streptococcus pneumoniae; settings: 4x MIC
In short: (§1)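 Time-kill per CLSI M26-A, with compound at 4× MIC (broth microdilution MIC per CLSI M7-A7). Medium: Brain Heart Infusion or Trypticase Soy Broth, with or without 3% lysed horse blood. Viable counts by plating for CFU at 0, 2, 4, 6 and 24 h versus compound-free control cultures.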

S. aureus = test: Time-kill study; type: cell-based, Staphylococcus aureus; settings: 4x MIC
NIH/3T3 cells = test: MTT in vitro cytotoxicity test; type: cell-based; settings: 25–800 µg/mL, 24 h
P. aeruginosa GluRS [4] = biological target: T1, P. aeruginosa GluRS; test: Binding mode assay; type: biochemical; settings: for mode of inhibition with respect to ATP: IC50 at ATP 25-1000 µM, Glu 100 µM; for mode of inhibition with respect to Glu: IC50 at Glu 25-300 µM, ATP held constant
In short: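 IC50 by the same SPA aminoacylation assay, with 0.05 µM P. aeruginosa GluRS and compound at 200–0.4 µM final, preincubated 15 min RT. Started with E. coli tRNA (0.75 µM tRNAGlu), 1 h at 37 °C, EDTA stop. DMSO-only positive controls. ATP series 25–1000 µM at 100 µM Glu. Glu series 25–300 µM at constant saturating ATP. Sigmoidal dose–response fit; mode inferred from IC50 change versus substrate level.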

[5] = test system: Enterococcus faecalis (ATCC 29212); test: Broth microdilution MIC; type: cell-based; settings: ATCC29212
E. faecalis = test: Time-kill study; type: cell-based, Enterococcus faecalis; settings: 4x MIC, 0-24 h
In short: as §1

Structure (SMILES) | IC50 (P. aeruginosa GluRS [1]) [µM] | MIC [2] [µg/mL] | MIC [3] [µg/mL] | bacteriostatic or bactericidal (S. pneumoniae; 0-24 h) | inhibition of growth in time-kill (S. pneumoniae; all times tested) | bacteriostatic or bactericidal (S. aureus; 0-24 h) | regrowth in time-kill (S. aureus; at 24 h) | cytotoxicity (MTT) (NIH/3T3 cells) | mode of inhibition with respect to ATP (P. aeruginosa GluRS [4]) | mode of inhibition with respect to Glu (P. aeruginosa GluRS [4]) | MIC [5] [µg/mL] | bacteriostatic or bactericidal (E. faecalis) | decrease in colony-forming units (CFUs) compared to the control (E. faecalis) | decrease in colony-forming units (CFUs) compared to the control (S. pneumoniae; 0-24 h)
CC1(C)SC(=S)N(/N=C/C=C/c2ccc([N+](=O)[O-])o2)C1N(O)C(=O)Nc1cccc(Cl)c1 (centres unmarked) [BT_04B09, 3-(3-chlorophenyl)-1-(5,5-dimethyl-3-{(E)-[(2E)-3-(5-nitrofuran-2-yl)prop-2-en-1-ylidene]amino}-2-thioxo-1,3-thiazolidin-4-yl)-1-hydroxyurea] | 24.9 | 32 (≈ 64.5 µM) | 32 (≈ 64.5 µM) | bactericidal | completely | bactericidal | some regrowth | not observed to be toxic | noncompetitive; also recorded: remain constant | competitive | – | – | – | –
O=C(Nc1ccc(-c2cc(C(F)(F)F)nn2-c2ccccc2)cc1)Nc1ccc(F)cc1F [BT_03F04, 1-(2,4-difluorophenyl)-3-{4-[1-phenyl-3-(trifluoromethyl)-1H-pyrazol-5-yl]phenyl}urea] | 21.9 | 8 (≈ 17.5 µM) | – | bacteriostatic | – | – | – | not observed to be toxic | noncompetitive | noncompetitive | 2 (≈ 4.36 µM) | bacteriostatic | 2–3 log10 | 2–3 log10
